Compound activity as filed in PubChem.
TbMetRS inhib: Trypanosoma brucei MetRS inhibition | actives 0.4% (n = 360,000) | inhibition, % at 11.9 µM | purified T. brucei MetRS, ATP depletion, Kinase-Glo luminescence;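 active means inhibition above a per-plate cutoff of the control wells' mean inhibition plus 3 SD, cut at about 5.5% in these data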;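 further: 0% = DMSO wells median and 100% = median of wells with control inhibitor compound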
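assay system = parasite MetRS enzyme | timing = 15 min preincubation, 2 h reaction, all 25 °C | evaluation = percent inhibition relative to median high and low control wells | medium = HEPES buffer containing pyrophosphatase, BSA, spermine, DTT | compound = single dose, 11.9 µM final nominal, 0.9% final DMSO | detection = Kinase-Glo luminescence, ATP depletion format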
procasp3 activ: activators of human procaspase-3; recombinant procaspase-3 D3A, Ac-DEVD-pNA absorbance 405 nm; actives 0.11% (n = 330,000); AID 463141; P42574; activation, % at 8.5 µM;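 active means activation above the mean of all tested compounds plus 3 SD, cut at about 21% in these data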;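 further: 0% = DMSO alone and 100% = DMSO wells spiked with extra 5 µM PC-3 D3A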
Target sequence (P42574 whole entry D9A/D28A/D175A): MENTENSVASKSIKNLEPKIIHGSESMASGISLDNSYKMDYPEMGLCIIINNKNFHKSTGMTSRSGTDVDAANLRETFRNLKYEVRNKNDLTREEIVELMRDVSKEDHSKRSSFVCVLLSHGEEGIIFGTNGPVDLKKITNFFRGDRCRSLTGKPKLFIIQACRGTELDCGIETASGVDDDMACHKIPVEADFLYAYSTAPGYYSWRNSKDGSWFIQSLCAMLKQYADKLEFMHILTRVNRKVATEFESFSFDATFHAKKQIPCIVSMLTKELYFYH
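assay system = Procaspase-3 D3A mutant | signal = absorbance at 405 nm, 0 and 120 min | times = 1 h preincubation plus 2 h reaction at 25 °C | repeats = single replicate | read-out = % activation between DMSO and enzyme-spiked controls | medium = Zinc-free HEPES saline buffer with Triton X-100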
MsrA inhibitor: inhibitors of bovine MsrA; purified bovine MsrA, absorbance read-out; inhibition, % at 15.5 µM; actives 0.75% (n = 360,000); in the data active means inhibition above about 4.5%;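 further: 0% = vehicle wells with enzyme and 100% = reference inhibitor wells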
proCasp7 act: counter-screen: procaspase-7 (human) activation | P55210 | recombinant procaspase-7, Ac-DEVD-pNA absorbance 405 nm; D23A/D198A/D206A triple mutant, cannot self-cleave; scale: DMSO 0, 5 µM enzyme 100 | activation, % at 8.5 µM | actives 0.093% (n = 330,000);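 active means percent activation above the screen-wide mean plus 3 SD, cut at about 25% in these data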
Target sequence (P55210 whole entry D23A/D198A/D206A): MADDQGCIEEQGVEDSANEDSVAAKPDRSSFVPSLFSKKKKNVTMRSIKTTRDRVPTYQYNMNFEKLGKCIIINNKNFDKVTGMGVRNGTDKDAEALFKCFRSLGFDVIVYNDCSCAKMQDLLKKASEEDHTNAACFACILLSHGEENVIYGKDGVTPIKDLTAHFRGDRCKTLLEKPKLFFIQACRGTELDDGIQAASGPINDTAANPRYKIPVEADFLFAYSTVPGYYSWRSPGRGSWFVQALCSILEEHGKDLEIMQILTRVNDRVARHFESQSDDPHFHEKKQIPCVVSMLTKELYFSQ
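signal = Epi-absorbance of released pNA at 405 nm, two timepoints | assay system = Uncleavable procaspase-7 mutant enzyme | reagent = Ac-DEVD-pNA substrate, 400 µM as added | times = 1 h enzyme–compound preincubation and 2 h substrate reaction, both 25 °C | benchmarks = low DMSO alone, high DMSO plus 5 µM PC-7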
bovine MsrA act: activates bovine MsrA enzyme; purified bovine MsrA, absorbance read-out; activation, % at 10.6 µM; actives 0.3% (n = 360,000); in the data active means activation above about 7.5%;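 further: 0% = vehicle and 100% = reference activator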
Tb MetRS conf: confirmation of Trypanosoma brucei MetRS inhibitors | shares compounds with TbMetRS inhib | inhibition, % at 11.9 µM | actives 93% (n = 1,400) | T. brucei MetRS enzyme, luminescence (ATP depletion); in the data active means inhibition above about 7%
Jurkat cytotox: Jurkat T cell cytotoxicity for MetRS hits; Jurkat cells viability, ATP luminescence; shares compounds with TbMetRS inhib; actives 12% (n = 1,400); inhibition, % at 8.3 µM; AID 624413; in the data active means inhibition above about 15%;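 further: 0% = vehicle and 100% = reference inhibitor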
Tb MetRS inh FP: inhibits T. brucei methionyl tRNA synthetase in orthogonal FP test; shares compounds with TbMetRS inhib; inhibition, % at 11.9 µM; purified T. brucei MetRS, fluorescence polarization; actives 44% (n = 1,400); in the data active means inhibition above about 17%;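 further: 0% = vehicle wells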
Numbers without * were called inactive. The list is not random: actives were taken first. Their share in the collection is about 1.5%.

Results for O=C(NCCCCc1ccccc1)Nc1cccc(F)c1 ?
TbMetRS inhib: 10.7*; procasp3 activ: -4.4; MsrA inhibitor: -1.5; proCasp7 act: -8.1; bovine MsrA act: -3.1; Tb MetRS conf: 44.2*; Jurkat cytotox: -1.8; Tb MetRS inh FP: 34.9*

How did O=c1c2cc(Br)ccc2[nH]c(=S)n1Cc1ccccn1 do in these assays?
TbMetRS inhib: 10.3*; procasp3 activ: 2.5; MsrA inhibitor: 1.2; proCasp7 act: -7.1; bovine MsrA act: -15.1; Tb MetRS conf: 21.1*; Jurkat cytotox: -6.7; Tb MetRS inh FP: 5.3

Results for O=C1c2ccccc2C(=O)N1c1nccs1 ?
TbMetRS inhib: -0.3; MsrA inhibitor: 0.1; bovine MsrA act: -7.0

What do the screens show for `COC(=O)C1=C(C)N(Cc2ccccc2C(F)(F)F)C(=NCC2CC2)NC1CCc1ccccc1` (centres undefined)?
MsrA inhibitor: -1.3

What do the screens show for `O=C(CSc1nc2ncc(Br)cc2[nH]1)c1ccc([N+](=O)[O-])cc1`?
TbMetRS inhib: 18.2*; procasp3 activ: -6.7; MsrA inhibitor: 1.4; proCasp7 act: 0.5; bovine MsrA act: 2.4; Tb MetRS conf: 51.7*; Jurkat cytotox: 1.9; Tb MetRS inh FP: 24.2*

What do the screens show for `O=C1CS/C(=C/C(=O)c2ccccc2)N1`?
TbMetRS inhib: -0.4; procasp3 activ: -13.1; MsrA inhibitor: 4.5; proCasp7 act: -3.1; bovine MsrA act: -5.8

Results for COc1ccc(Oc2cccc3c2S(=O)(=O)N(C2CC2)C[C@@H](COCc2ccccc2)O3)cc1 ?
MsrA inhibitor: -0.3

What do the screens show for `O=C(NC(Cc1ccccc1)c1nc2ccccc2[nH]1)c1ccc(Cl)c([N+](=O)[O-])c1` (centres undefined)?
TbMetRS inhib: 20.2*; procasp3 activ: -1.0; MsrA inhibitor: 0.7; proCasp7 act: -1.2; bovine MsrA act: 3.1; Tb MetRS conf: 26.4*; Jurkat cytotox: 10.8; Tb MetRS inh FP: 12.2

How did COC(=O)c1sc(-c2ccc(Cl)cc2)cc1NC(=O)COCC(=O)O do in these assays?
TbMetRS inhib: 38.3*; procasp3 activ: -11.3; MsrA inhibitor: 3.5; proCasp7 act: 2.6; bovine MsrA act: -4.1; Tb MetRS conf: 37.0*; Jurkat cytotox: 8.0; Tb MetRS inh FP: 24.8*

How did O=C(CCC(=O)OCc1ccc(Br)cc1)Nc1ccccc1 do in these assays?
TbMetRS inhib: 6.1*; procasp3 activ: -0.6; MsrA inhibitor: -1.3; proCasp7 act: -1.7; bovine MsrA act: -1.5; Tb MetRS conf: 13.8*; Jurkat cytotox: -3.4; Tb MetRS inh FP: 5.5

Results for Cc1cccc(C)c1OCC(=O)NNC(=O)CCNC(=O)c1ccc(Br)cc1 ?
TbMetRS inhib: -0.1; procasp3 activ: 5.2; MsrA inhibitor: -0.9; proCasp7 act: 5.3; bovine MsrA act: -0.8

How did CC(C)(O)C(O)COc1c2ccoc2cc2oc(=O)ccc12 (centres undefined) do in these assays?
TbMetRS inhib: -0.1; procasp3 activ: 5.1; MsrA inhibitor: 1.0; proCasp7 act: -4.7; bovine MsrA act: 3.1

What do the screens show for `COCC1CN(CCc2ccc(F)cc2)S(=O)(=O)c2c(OCCN3C(=O)[C@@H]4[C@H](C3=O)[C@@H]3C=C[C@H]4C3)cccc2O1` (some centres undefined)?
MsrA inhibitor: 0.5

Results for O=C(NCCc1nc2ccccc2[nH]1)c1cccc(Br)c1 ?
TbMetRS inhib: 18.6*; procasp3 activ: -4.7; MsrA inhibitor: 2.1; proCasp7 act: 2.8; bovine MsrA act: -2.0; Tb MetRS conf: 29.6*; Jurkat cytotox: -4.7; Tb MetRS inh FP: 11.8

What do the screens show for `O=C(NCCc1nc2ccccc2[nH]1)c1ccc([N+](=O)[O-])cc1`?
TbMetRS inhib: 36.0*; procasp3 activ: -0.7; MsrA inhibitor: 0.8; proCasp7 act: -1.3; bovine MsrA act: -0.7; Tb MetRS conf: 58.2*; Jurkat cytotox: 3.7; Tb MetRS inh FP: 29.2*

How did Cc1ccc(S(=O)(=O)N2CC3=C(c4ccccc4)CC4(C)C(=O)C(C)(C)CC4=C3C2)cc1 (centres undefined) do in these assays?
MsrA inhibitor: 0.2

Results for O=c1c2cc(Br)ccc2[nH]c(=S)n1Cc1ccccc1 ?
TbMetRS inhib: 7.7*; procasp3 activ: -2.5; MsrA inhibitor: 2.8; proCasp7 act: 1.0; bovine MsrA act: -0.3; Tb MetRS conf: 20.2*; Jurkat cytotox: 0.1; Tb MetRS inh FP: 13.0

How did CCn1c(=S)[nH]c2scc(-c3cccs3)c2c1=O do in these assays?
TbMetRS inhib: -0.5; MsrA inhibitor: 2.9; bovine MsrA act: 5.3

Results for O=C(NCCc1ccc(Cl)cc1)Nc1ccc(F)cc1 ?
TbMetRS inhib: 17.6*; procasp3 activ: 2.4; MsrA inhibitor: 0.8; proCasp7 act: 1.0; bovine MsrA act: -0.5; Tb MetRS conf: 30.1*; Jurkat cytotox: -2.7; Tb MetRS inh FP: 12.3

What do the screens show for `COc1ccccc1C(=O)N1CCN(C(=O)[C@@H](Cc2ccccc2)NC(=O)[C@H]2O[C@@H](n3ccc(N)nc3=O)[C@H](O)[C@@H]2O)CC1`?
MsrA inhibitor: 0.0

What do the screens show for `COC(=O)C1=C(N)Oc2cc(C)n(Cc3ccco3)c(=O)c2C1c1cccc(Cl)c1` (centres undefined)?
TbMetRS inhib: 52.1*; procasp3 activ: 1.6; MsrA inhibitor: -0.2; proCasp7 act: 18.0; bovine MsrA act: -1.1; Tb MetRS conf: 5.5; Jurkat cytotox: 4.5; Tb MetRS inh FP: 2.1

What do the screens show for `Cc1cccc(C=NNc2cc(C)c3cccc(C)c3n2)n1`?
MsrA inhibitor: 0.2

Results for Nc1[nH]c(C(=O)c2ccccc2)c(-c2cccc3ccccc23)c1C(=O)NCc1ccc(F)c(F)c1 ?
MsrA inhibitor: 0.4

Results for Cc1ccsc1/C=N\Nc1cn[nH]c(=O)c1Cl ?
TbMetRS inhib: 0.2; procasp3 activ: -10.1; MsrA inhibitor: 3.9; proCasp7 act: 0.6; bovine MsrA act: -6.2

How did O=C(Cn1cnc2ccccc21)Nc1cc(C(F)(F)F)ccc1N1CCOCC1 do in these assays?
TbMetRS inhib: 27.2*; procasp3 activ: 7.8; MsrA inhibitor: -0.6; proCasp7 act: 7.4; bovine MsrA act: 1.6; Tb MetRS conf: 43.5*; Jurkat cytotox: -1.9; Tb MetRS inh FP: 23.5*

What do the screens show for `CC[n+]1c(/C=C/N(C)c2ccccc2)oc2ccc(F)cc21`?
TbMetRS inhib: -0.1; procasp3 activ: -17.5; MsrA inhibitor: 2.9; proCasp7 act: -23.5; bovine MsrA act: -6.7
